DENV2 CPE rescue = inhibitors of DENV2 cytopathic effect, primary screen, cell-based, plate reader, single concentration | DENV2-infected cells, cytopathic effect rescue | 350,000 compounds, 1.7% hits | CPE inhibition, % at 9.99 µM | AID 651640, 2012; in the data active means CPE inhibition above about 20%, passing the limit was not always enough; inconclusive means no clear call, values can overlap the other calls; tested in BHK-21 cells;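 further: 0% = median of neutral control wells and 100% = median of positive control wells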
ERp5 inh = inhibitors of ERp5-driven insulin aggregation, primary screen, biochemical, turbidity, absorbance 650 nm, single point; Protein disulfide-isomerase A6 (Homo sapiens), Q15084; 90 min; inhibition, % at 9.99 µM; 350,000 compounds, 0.05% hits; AID 651711, 2012;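 active means mean replicate inhibition above about 25%, with every replicate also reaching it, limit read from the data, passing the limit was not always enough; inconclusive means only one of those two criteria met; inactive means neither criterion met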
Target sequence (Q15084 whole entry, looked up): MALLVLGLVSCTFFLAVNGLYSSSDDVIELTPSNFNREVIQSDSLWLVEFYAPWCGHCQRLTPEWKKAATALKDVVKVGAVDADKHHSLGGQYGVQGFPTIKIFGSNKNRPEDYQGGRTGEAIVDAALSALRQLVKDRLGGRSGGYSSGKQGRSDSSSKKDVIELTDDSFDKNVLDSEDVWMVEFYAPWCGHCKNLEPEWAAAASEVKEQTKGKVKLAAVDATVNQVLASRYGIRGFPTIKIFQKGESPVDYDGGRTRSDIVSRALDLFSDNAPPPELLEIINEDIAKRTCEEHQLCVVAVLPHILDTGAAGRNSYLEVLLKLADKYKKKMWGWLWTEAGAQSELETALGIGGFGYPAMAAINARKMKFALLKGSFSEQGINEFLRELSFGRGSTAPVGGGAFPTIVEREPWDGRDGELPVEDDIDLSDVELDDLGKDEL
Statin myotox sup = suppressors of statin myotoxicity in C2C12 myotubes, primary screen, cell-based, single point, plate reader. C2C12 myotubes + simvastatin, ATP luminescence, 48 h; scaled: DMSO 0, geranylgeraniol control 100. rescue of ATP level, % at 7.49 µM. 330,000 compounds, 0.78% hits;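 active means mean ATP rescue above about 67%, or every replicate alone reaching that limit, limit read from the data, passing the limit was not always enough; inconclusive means no clear call, values can overlap the other calls; inactive means mean under the limit and some replicate under it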;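 further: myotubes were challenged with 10 µM simvastatin during compound exposure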
Cneo AK release = Cryptococcus neoformans cell lysis inducers, primary screen, AK release luminescence, single concentration; C. neoformans lysis, adenylate kinase release luminescence, 4 h; normalised: neutral wells 0, clomiphene wells 100; AID 651654, 2012; 360,000 compounds, 0.2% hits; lysis activity, % at 15 µM;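 active means mean lysis activity across replicates of at least 80%, whatever share of replicates individually reach that level; inactive means mean lysis activity below 80%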
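Schedule: static 4 h at 37 °C with compound, 1 h detection; system: C. neoformans cells; benchmarks: Clomiphene as positive control; buffer or medium: fresh YPD medium; measure: luminescence rise reflecting yeast cell lysis; measured by: luminescent adenylate kinase detection reagent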
F508del corr = F508del CFTR correction, initial screen, CFBE line, single point. activity (quench increase), % at 7.58 µM. AID 720511, 2013. 350,000 compounds, 0.36% hits. CFBE cells, YFP halide quenching; stimulated with forskolin plus potentiator P3; % fluorescence drop versus neutral controls;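 active means mean added fluorescence quench of at least 8% versus neutral control, with both replicates also reaching 8%; inconclusive means only one of the mean or replicate conditions met; inactive means mean below 8% and not both replicates reaching 8%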;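 further: cells transiently co-express mutant CFTR-F508del with the halide-sensitive YFP; corrector assay measuring rescue of mutant channel to the surface after 24 h compound exposure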
PDI inh = inhibitors of human PDI, primary screen, biochemical, turbidity, single point, plate reader. PDI insulin aggregation turbidity, A650, 90 min. inhibition, % at 10 µM. 350,000 compounds, 0.052% hits. AID 588391, 2011;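 active means mean inhibition across replicates of 30% or more, whatever share of single replicates reach that level; inconclusive means mean inhibition below 30% while every single replicate reaches 30%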
* hit, by the source's call; ? = inconclusive; · = no result shown; ! = not confirmed by another sample. In the library only some 2.3% were active in any assay of this set; here they are far more common.

SMILES	DENV2 CPE rescue	ERp5 inh	Statin myotox sup	Cneo AK release	F508del corr	PDI inh
CC(C)NC(=O)N[C@@H]1CC[C@H](CCNC(=O)C2CCC2)O[C@H]1CO	19	0	0	-5	-1	·
O=C(Nc1ccccc1F)N1CC(=O)N2[C@H](CO)[C@@H](c3ccc(C#Cc4ccc(F)cc4)cc3)[C@H]2C1	4	1	·	·	1	·
COc1ccc(-c2csc(NC(=S)NC(=O)/C=C/c3ccco3)n2)cc1OC	5	-1	-56	·	9.7*	-9
C[C@H](CO)N1C[C@H](C)[C@@H](CN(C)S(=O)(=O)c2ccccc2)Oc2ccc(NC(=O)CCCN(C)C)cc2C1=O	5	3	-16	1	2	·
CC(C)NC(=O)Nc1ccc2c(c1)C(=O)N([C@H](C)CO)C[C@@H](C)[C@@H](CN(C)Cc1ccc(C(=O)O)cc1)OCCCC[C@H](C)O2	39*	4	·	-1	-3	·
C[C@@H]1CCCCO[C@@H](CN(C)S(=O)(=O)c2cccs2)[C@@H](C)CN([C@@H](C)CO)C(=O)c2cc(NC(=O)Nc3ccc(F)cc3)ccc2O1	-10	-4	24	-1	-2	·
CCc1nc2ccc(C(=O)N(CC)CCN(C)C)cn2c1N(C)C(=O)c1cccc(OC)c1	26*	-2	-20	-1	0	-6
C[C@H](CO)N1C[C@H](C)[C@H](CN(C)Cc2ccc3c(c2)OCO3)Oc2c(NC(=O)Nc3ccc4c(c3)OCO4)cccc2C1=O	-6	0	15	0	2	·
CN(C)C(=O)CSc1nc(-c2ccccc2)nc2c1CCCC2	·	·	77*	0	·	-1
COc1ccccc1CNC(=O)[C@@H](NC(=O)C1CCN(C(=O)[C@@H]2CCCN2)CC1)C(C)C	-2	1	1	0	0	·
COc1cccc(S(=O)(=O)N2CC3(CN[C@@H](CO)c4c3c3ccc(OC)cc3n4C)C2)c1	-7	1	·	·	2	·
COCCCNC(=O)c1cc(-c2cccnc2)nc2ccccc12	5	0	5	1	-1	12
CCC(=O)Nc1ccc2c(c1)OC[C@H](C)N(Cc1nccs1)C[C@H](C)[C@H](OC)CN(C)C2=O	-10	·	·	·	1	·
COc1ccc(S(=O)(=O)N[C@@H]2C=C[C@H](CC(=O)N3CCC(Cc4ccccc4)CC3)O[C@@H]2CO)cc1	-3	-5	7	3	-4	·
C[C@@H]1CCCCO[C@@H](CN(C)C(=O)CCC(F)(F)F)[C@H](C)CN([C@@H](C)CO)C(=O)c2cc(NS(C)(=O)=O)ccc2O1	·	·	-7	·	0	·
COC(=O)C(NC(=O)c1ccccc1)=C(C)C	·	·	94*	4	·	2
O=C(C[C@H]1C=C[C@H](NC(=O)C2CCOCC2)[C@H](CO)O1)NCC1CCCCC1	-8	1	-6	1	3	·
Cc1noc(C)c1NC(=O)N(C)C[C@H]1Oc2c(NC(=O)Nc3ccc(C(F)(F)F)cc3)cccc2C(=O)N([C@@H](C)CO)C[C@H]1C	-7	1	-22	0	-3	·
CCOc1cccc2sc(N(CCN(C)C)C(=O)c3ccc4ccccc4c3)nc12	·	·	2	3	·	6
CCCCNC(=O)C1C(c2ccc(C(F)(F)F)cc2)=Nc2ccccc2N1C(=O)c1cccc2ccccc12 (stereo not drawn)	28*	6	·	·	-1	·
CCC(=O)Nc1ccc2c(c1)C(=O)N(C)C[C@@H](OC)[C@H](C)CN[C@H](C)CO2	-3	5	8	-11	-1	·
Cc1ccccc1S(=O)(=O)N[C@@H]1CC[C@@H](CCn2cc(-c3ccc(F)cc3)nn2)O[C@@H]1CO	12	-4	-7	-2	2	·
COc1ccc(NC(=O)N2C[C@@H](O)COC[C@@H]3O[C@H](CC(=O)NC4Cc5ccccc5C4)CC[C@H]32)cc1	100*	-2	5	-5	-2	·
O=C(C[C@@H]1C[C@H]2c3cc(NC(=O)NC4CCCC4)ccc3O[C@H]2[C@H](CO)O1)NC1CCCC1	-12	-1	4	0	4	·
COc1ccc(S(=O)(=O)Nc2ccc3c(c2)C(=O)N([C@H](C)CO)C[C@@H](C)[C@H](CN(C)S(=O)(=O)c2ccc(F)cc2)O3)cc1	25*	-3	·	-2	1	·
SMILES	DENV2 CPE rescue	ERp5 inh	Statin myotox sup	Cneo AK release	F508del corr	PDI inh
CCC(=O)N1C[C@H](C)[C@H](OC)CN(C)C(=O)c2cc(NC(=O)c3cnccn3)ccc2OC[C@H]1C	25*	0	9	0	2	·
O=C(COC(=O)c1cc(F)c(F)cc1Cl)NC1CC1	-1	-1	·	·	·	-8
N#Cc1ccc(-c2ccc3c(c2)[C@H]2[C@H](CCN2S(=O)(=O)c2ccccc2F)[C@@H](CO)N3)cc1	-10	·	-36	4	15*	·
Cc1c(NC(=O)C(C)OC(=O)c2cc(Cl)ccc2O)c(=O)n(-c2ccccc2)n1C (stereo not drawn)	31*	7	·	1	2	4
CO[C@H]1CN(C)C(=O)c2ccc(NC(=O)CC(F)(F)F)cc2OC[C@H](C)N(C(=O)C2CCOCC2)C[C@H]1C	24*	·	·	·	2	·
COc1ccc(C)cc1Nc1c2c(nc3ccccc13)CCC2	?	-1	·	·	13*	-4
O=[N+]([O-])c1ccccc1N/N=C1\CC2CC=CC12 (stereo not drawn)	30*	0	·	·	0	-3
O=C(O)CC(c1ccccc1)n1cccc1 (stereo not drawn)	·	·	115*	-1	·	0
C[C@@H](NC(=O)C[C@@H]1C=C[C@H](NC(=O)Nc2ccc3c(c2)OCO3)[C@H](CO)O1)c1ccccc1	0	4	-2	-17	-6	·
Cc1ccc(C(c2nnnn2Cc2cccs2)N2CCN(Cc3ccc4c(c3)OCO4)CC2)cc1 (stereo not drawn)	·	·	·	3	·	-3
Cc1nc(NC2CCCCC2)c2nnn(Cc3ccccc3Cl)c2n1	-1	?	19	-2	3	0
Cc1noc(C)c1S(=O)(=O)Nc1ccc2c(c1)CC(=O)N([C@@H](C)CO)C[C@H](C)[C@H](CN(C)S(=O)(=O)c1ccc(F)cc1)O2	3	-5	-2	-1	-2	·
C[C@@H]1CN([C@@H](C)CO)S(=O)(=O)c2ccc(-c3ccncc3)cc2O[C@H]1CN(C)C(=O)CC1CC1	85*	3	-3	9	1	·

Screening results as filed in PubChem BioAssay.
